Activity calls are given as the source filed them. The calls are words filed in the database; no cut-off is given here.
Experiments:
MM1.S [1] = assay: Induction of apoptosis in human MM1S cells assessed as viable cells at 80 nM after 48 hrs by Annexin V-FITC/propidium iodide staining-based flow cytometric analysis (reference value: 98.9%); format: functional; details: read-out: Activity
MV4-11 [2] = assay: Induction of apoptosis in human MV4-11 cells assessed as necrotic cells at 40 nM after 48 hrs by Annexin V-FITC/propidium iodide staining-based flow cytometric analysis (reference value: 0.17%); format: functional
Histone deacetylase 9 = Histone deacetylase 9 (Homo sapiens, UniProt Q9UKV0); assay: Inhibition of recombinant full length C-terminal His-tagged human HDAC9 expressed in baculovirus expression system using Ac-peptide-AMC as substrate preincubated for 15 mins followed by substrate addition and measured after 1 hr by fluorescence assay
Sequence of Histone deacetylase 9 (Q9UKV0 whole entry): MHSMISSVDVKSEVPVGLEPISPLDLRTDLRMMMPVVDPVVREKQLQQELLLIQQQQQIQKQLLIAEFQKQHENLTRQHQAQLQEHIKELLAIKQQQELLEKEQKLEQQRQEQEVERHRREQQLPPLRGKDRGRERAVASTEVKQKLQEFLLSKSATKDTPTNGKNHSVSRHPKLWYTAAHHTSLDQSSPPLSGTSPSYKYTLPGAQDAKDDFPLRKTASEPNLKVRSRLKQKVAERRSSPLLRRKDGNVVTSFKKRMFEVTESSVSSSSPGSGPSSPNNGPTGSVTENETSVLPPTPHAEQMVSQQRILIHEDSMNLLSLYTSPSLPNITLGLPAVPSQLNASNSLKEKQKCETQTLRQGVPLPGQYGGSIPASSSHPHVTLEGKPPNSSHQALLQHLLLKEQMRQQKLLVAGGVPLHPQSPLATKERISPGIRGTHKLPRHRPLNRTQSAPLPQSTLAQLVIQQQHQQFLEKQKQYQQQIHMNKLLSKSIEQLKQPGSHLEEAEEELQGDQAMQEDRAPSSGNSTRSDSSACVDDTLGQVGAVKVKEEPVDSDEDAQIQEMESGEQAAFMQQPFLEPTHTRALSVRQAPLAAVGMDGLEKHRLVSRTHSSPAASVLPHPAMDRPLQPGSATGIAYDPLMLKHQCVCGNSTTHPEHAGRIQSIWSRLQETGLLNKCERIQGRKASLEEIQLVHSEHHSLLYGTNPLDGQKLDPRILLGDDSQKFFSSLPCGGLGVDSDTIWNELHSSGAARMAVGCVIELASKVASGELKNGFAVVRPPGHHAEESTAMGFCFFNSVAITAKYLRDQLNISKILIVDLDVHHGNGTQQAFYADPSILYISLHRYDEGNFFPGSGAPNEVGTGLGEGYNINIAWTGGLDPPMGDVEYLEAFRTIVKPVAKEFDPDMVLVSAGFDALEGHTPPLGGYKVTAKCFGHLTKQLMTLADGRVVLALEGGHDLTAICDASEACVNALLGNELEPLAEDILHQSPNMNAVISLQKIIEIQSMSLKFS

MV4-11 [3] = assay: Induction of apoptosis in human MV4-11 cells assessed as early apoptotic cells at 10 nM after 48 hrs by Annexin V-FITC/propidium iodide staining-based flow cytometric analysis (reference value: 10.7%); format: functional
[4] = molecular target: T1, Serine/threonine-protein kinase mTOR (Homo sapiens, UniProt P42345); assay: Inhibition of mTOR in human MV4-11 cells assessed as decrease in 4EBP1 phosphorylation at ser 65 residues at 0.01 to 10 uM after 24 hrs by Western blot analysis; format: cell-based
Summary of the method: (§1)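 Treatment of MV4-11 cells lasted 24 h at 0.01, 0.1, 1 and 10 μM. Lysis in RIPA buffer and BCA quantitation, then 30 μg protein by SDS-PAGE, PVDF transfer, 5% milk block, primary antibody overnight at 4 °C, HRP secondary 1 h and ECL detection. p-p70S6K (T389), p-4EBP1 (S65), p-Akt (S473) and p-ERK were probed.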

MM1.S [5] = assay: Induction of apoptosis in human MM1S cells assessed as viable cells at 20 nM after 48 hrs by Annexin V-FITC/propidium iodide staining-based flow cytometric analysis (reference value: 98.9%); format: functional; details: read-out: Activity
MM1.S [6] = assay: Cell cycle arrest in human MM1S cells assessed as accumulation at G0/G1 phase at 10 nM after 24 hrs by propidium iodide/RNase staining-based FACS analysis (reference value: 49.22%); format: functional
Raji = assay: Antiproliferative activity against human Raji cells after 72 hrs by MTT assay; format: functional, cell-based
Summary of the method: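 Log-phase cells were plated at 10000-15000 per well and exposed to serial concentrations after 24 h for 72 h. Read-out was MTT for 1-3 h, then 20% SDS overnight and absorbance at 570 nm. IC50 was calculated from growth versus untreated control, as mean ± SEM of at least three independent experiments.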

MV4-11 [7] = assay: Induction of apoptosis in human MV4-11 cells assessed as necrotic cells at 10 nM after 48 hrs by Annexin V-FITC/propidium iodide staining-based flow cytometric analysis (reference value: 0.17%); format: functional
MM1.S [8] = assay: Induction of apoptosis in human MM1S cells assessed as early apoptotic cells at 20 nM after 48 hrs by Annexin V-FITC/propidium iodide staining-based flow cytometric analysis (reference value: 0.38%); format: functional
[9] = molecular target: Histone deacetylase 1/2/3 (Homo sapiens) (UniProt Q13547+O15379+Q92769); assay: Inhibition of HDAC1/2/3 in human MV4-11 cells assessed as increase in H3 acetylation after 6 hrs by Western blot analysis; format: cell-based
Summary of the method: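 MV4-11 cells treated 6 h at 0.01, 0.1 or 1 μM. Whole-cell protein extracted in RIPA buffer and quantified by BCA. 30 μg protein run on SDS-PAGE and transferred to PVDF. Blocked 1 h in 5% milk, primary antibody overnight at 4 °C, HRP secondary 1 h, ECL detection. Acetyl-histone H3 and acetyl-α-tubulin probed, with GAPDH as loading control.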

MV4-11 [10] = assay: Cell cycle arrest in human MV4-11 cells assessed as accumulation at S phase at 10 nM after 24 hrs by propidium iodide/RNase staining-based FACS analysis (reference value: 36.42%); format: functional
[11] = molecular target: Polyamine deacetylase HDAC10 (Homo sapiens, UniProt Q969S8); assay: Inhibition of recombinant full length N-terminal FLAG-tagged human HDAC10 expressed in baculovirus infected sf9 cells using Ac-peptide-AMC as substrate preincubated for 15 mins followed by substrate addition and measured after 1 hr by fluorescence assay
Sequence of Polyamine deacetylase HDAC10 (Q969S8 whole entry): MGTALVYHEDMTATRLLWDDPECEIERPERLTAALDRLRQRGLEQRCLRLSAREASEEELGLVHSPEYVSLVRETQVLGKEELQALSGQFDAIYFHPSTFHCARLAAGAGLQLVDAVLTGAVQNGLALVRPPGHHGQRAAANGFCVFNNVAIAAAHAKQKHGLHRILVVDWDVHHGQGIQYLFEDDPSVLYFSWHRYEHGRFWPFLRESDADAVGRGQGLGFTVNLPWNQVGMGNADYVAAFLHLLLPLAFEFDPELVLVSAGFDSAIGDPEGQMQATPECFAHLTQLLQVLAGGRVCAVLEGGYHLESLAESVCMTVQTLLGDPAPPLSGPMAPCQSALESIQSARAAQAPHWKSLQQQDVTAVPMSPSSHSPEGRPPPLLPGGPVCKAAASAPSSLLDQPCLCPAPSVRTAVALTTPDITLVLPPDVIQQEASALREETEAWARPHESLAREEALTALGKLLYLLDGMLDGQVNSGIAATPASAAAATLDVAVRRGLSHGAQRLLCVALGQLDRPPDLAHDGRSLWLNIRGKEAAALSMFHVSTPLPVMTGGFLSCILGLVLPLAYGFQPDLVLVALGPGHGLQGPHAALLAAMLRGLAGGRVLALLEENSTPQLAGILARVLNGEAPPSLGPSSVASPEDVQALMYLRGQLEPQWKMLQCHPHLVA

[12] = molecular target: T1, Serine/threonine-protein kinase mTOR; assay: Inhibition of mTOR in human MV4-11 cells assessed as decrease in ERK phosphorylation after 24 hrs by Western blot analysis; format: cell-based; summary of the method: as §1
MM1.S [13] = assay: Cell cycle arrest in human MM1S cells assessed as accumulation at S phase at 10 nM after 24 hrs by propidium iodide/RNase staining-based FACS analysis (reference value: 24.49%); format: functional
MM1.S [14] = assay: Induction of apoptosis in human MM1S cells assessed as viable cells at 320 nM after 48 hrs by Annexin V-FITC/propidium iodide staining-based flow cytometric analysis (reference value: 98.9%); format: functional; details: read-out: Activity
MV4-11 [15] = assay: Induction of apoptosis in human MV4-11 cells assessed as late apoptotic cells at 10 nM after 48 hrs by Annexin V-FITC/propidium iodide staining-based flow cytometric analysis (reference value: 5.03%); format: functional
MM1.S [16] = assay: Induction of apoptosis in human MM1S cells assessed as late apoptotic cells at 10 nM after 48 hrs by Annexin V-FITC/propidium iodide staining-based flow cytometric analysis (reference value: 0.42%); format: functional
MM1.S [17] = assay: Induction of apoptosis in human MM1S cells assessed as viable cells at 160 nM after 48 hrs by Annexin V-FITC/propidium iodide staining-based flow cytometric analysis (reference value: 98.9%); format: functional; details: read-out: Activity
[18] = molecular target: PI3-kinase p110-alpha/p85-alpha (Homo sapiens) (UniProt P27986+P42336); assay: Inhibition of recombinant human full length N-terminal His-tagged/untagged p110alpha/p85alpha expressed in baculovirus expression system at 1000 nM using PIP2 as substrate after 1 hr by Kinase-Glo reagent-based assay relative to control
Summary of the method: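 PI3Kα (p110α/p85α) incubated with PIP2 substrate and ATP in kinase buffer for 1 h at room temperature. Kinase-Glo reagent was then added for 15 min before luminescence read-out. Inhibition rate at 100 or 1000 nM is the mean of at least two experiments.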

MM1.S [19] = assay: Induction of apoptosis in human MM1S cells assessed as necrotic cells at 80 nM after 48 hrs by Annexin V-FITC/propidium iodide staining-based flow cytometric analysis (reference value: 0.32%); format: functional
[20] = Toxicity against NOD/SCID mouse xenografted with human MM1S cells assessed as mouse survival at 20 mg/kg, iv administered every 2 days for 5 days; format: organism-based; details: in vivo
Summary of the method: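 Female NOD/SCID mice, 5-6 weeks old, received 10^7 MM1S cells in 100 μL serum-free RPMI 1640 s.c. into the right flank. At 100-200 mm3 tumours they were randomised, 6 mice per group. Tumours were measured by caliper every 2 days. At the end, tumours were excised and weighed. Survivors are reported per group.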

MM1.S [21] = assay: Induction of apoptosis in human MM1S cells assessed as viable cells at 40 nM after 48 hrs by Annexin V-FITC/propidium iodide staining-based flow cytometric analysis (reference value: 98.9%); format: functional; details: read-out: Activity
MM1.S [22] = assay: Induction of apoptosis in human MM1S cells assessed as necrotic cells at 40 nM after 48 hrs by Annexin V-FITC/propidium iodide staining-based flow cytometric analysis (reference value: 0.32%); format: functional

C[C@@H]1CN(C(=O)Nc2ccc(-c3nc(N4CCOCC4)c4cnn(CCCCCCC(=O)NO)c4n3)cc2)CCO1
viability at 0.08 µM (MM1.S [1]): 49.7% | Activity (MV4-11 [2]): 2.05% | IC50 (Histone deacetylase 9): > 1000 nM | Activity (MV4-11 [3]): 14.8% | inhibition [4]: Active | viability at 0.02 µM (MM1.S [5]): 92.6% | Activity (MM1.S [6]): 66.96% | IC50 (Raji): 1.9 nM | Activity (MV4-11 [7]): 0.14% | Activity (MM1.S [8]): 1.61% | inhibition [9]: Dose-dependent effect | Activity (MV4-11 [10]): 23.42% | IC50 [11]: 0.58 nM | inhibition [12]: Dose-dependent effect | Activity (MM1.S [13]): 12.6% | viability at 0.32 µM (MM1.S [14]): 3.68% | Activity (MV4-11 [15]): 9.91% | Activity (MM1.S [16]): 1.49% | viability at 0.16 µM (MM1.S [17]): 13.8% | inhibition [18]: 57.3% | Activity (MM1.S [19]): 1.78% | Activity [20]: Non-Toxic | viability at 0.04 µM (MM1.S [21]): 70.1% | Activity (MM1.S [22]): 2.08%
